TNF death inh: TNF-alpha cell death inhibition in Jurkat FADD-/- cells. actives 0.068% (n = 220,000). Jurkat FADD-/- TNF necroptosis rescue, ATP luminescence, 24 h; 0 = TNF only, 100 = no-TNF cells. activation (protection from cell death), % at 10 µM;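 active means activation, meaning protection from cell death, of at least 50% relative to plate controls; inactive means activation below 50%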;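 further: necroptosis triggered by 40 ng/mL TNF-alpha added together with compound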
Hck Nef HTS: inhibitors of human Hck kinase activated by Nef; actives 0.68% (n = 220,000); P08631; Recombinant Hck-YEEI plus Nef, Z-Lyte FRET kinase assay; inhibition, % at 20 µM;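 active means Hck-Nef kinase inhibition above about 50%, limit read from the data; inactive means inhibition below that limit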;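 further: 0% = DMSO with Hck plus Nef and 100% = Hck alone without Nef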
Runt-SMMHC FRET: inhibitors of human RUNX1 Runt domain binding to CBFb-SMMHC; actives 0.74% (n = 220,000); AID 1434; Q01196+Q13951; inhibition, % at 20 µM; Cerulean-Runt/Venus-CBFb-SMMHC FRET ratio 530/480, 1 h;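 active means mean inhibition across duplicate retests at 20 µM reaching about 50%, limit read from the data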;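 further: 0% = DMSO wells and 100% = wells with excess untagged CBFb-SMMHC; inhibitors lower the FRET ratio by blocking Runt binding to CBFb-SMMHC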
Target sequence (Q01196 whole entry, looked up, the tested form may be a part): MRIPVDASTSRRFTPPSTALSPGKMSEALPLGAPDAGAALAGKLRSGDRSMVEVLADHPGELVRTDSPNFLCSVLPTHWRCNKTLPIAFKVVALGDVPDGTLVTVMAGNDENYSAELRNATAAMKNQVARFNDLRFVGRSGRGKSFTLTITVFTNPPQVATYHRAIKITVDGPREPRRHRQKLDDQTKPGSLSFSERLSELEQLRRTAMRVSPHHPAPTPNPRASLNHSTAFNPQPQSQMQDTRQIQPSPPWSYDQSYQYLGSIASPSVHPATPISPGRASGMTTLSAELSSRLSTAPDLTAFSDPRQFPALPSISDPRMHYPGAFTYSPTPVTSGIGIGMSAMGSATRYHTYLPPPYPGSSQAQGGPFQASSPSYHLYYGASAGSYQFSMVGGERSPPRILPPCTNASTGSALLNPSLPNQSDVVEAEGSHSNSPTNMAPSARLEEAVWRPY
Target sequence (Q13951 whole entry, looked up, the tested form may be a part): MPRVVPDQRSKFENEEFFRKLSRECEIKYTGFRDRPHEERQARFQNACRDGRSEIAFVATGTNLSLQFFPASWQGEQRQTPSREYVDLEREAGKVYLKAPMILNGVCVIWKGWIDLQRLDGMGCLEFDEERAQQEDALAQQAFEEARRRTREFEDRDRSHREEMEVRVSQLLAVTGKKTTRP
zVAD death inh: L929 zVAD cell death inhibition; L929 zVAD necroptosis rescue, ATP luminescence, 24 h; with zVAD 60 µM; viability rescue, % at 10 µM; actives 0.38% (n = 220,000); AID 1377;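 active means activation, scaled between plate controls, above about 75%, limit read from the data; inactive means activation under that limit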;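 further: 0% = zVAD with DMSO and 100% = DMSO alone without zVAD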
Runt-CBFb FRET: blocks binding of human RUNX1 Runt domain to CBFb; Cerulean-Runt/Venus-CBFb FRET ratio 530/480, 1 h; Q01196+Q13951; inhibition, % at 20 µM; AID 1496; actives 0.46% (n = 220,000);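 active means inhibition over about 50% at 20 µM in the single-dose screen, limit read from the data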;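 further: 0% = DMSO wells and 100% = excess unlabeled CBFb competitor control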
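test system = Cerulean-Runt domain fusion protein, energy donor | probe or stimulus = Venus-CBFb binding partner, 100 nM | incubation = two 1 h room-temperature incubations shielded from light | detection = fluorescence energy transfer, 422 nm excitation, 530/480 nm emission | measure = loss of energy transfer signal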
RanGTP-Imp inh: disruptors of Ran-importin-beta complex formation – biochemical, FRET, CFP-Ran, YFP-importin-beta, homogeneous, primary screen; cell-free CFP-Ran/YFP-importin-beta FRET ratio; actives 1.1% (n = 300,000); inhibition, % (concentration not given with the values);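 active means more than half of the replicate wells show a fall in the fluorescence ratio signal beyond about 16%, limit read from the data, passing the limit was not always enough; inconclusive means exactly half of the replicate wells pass the set limit; inactive means fewer than half of replicates pass the limit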;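 further: 0% = DMSO wells and 100% = Ran loaded with GDP instead of GTP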
The depositor's hits bear a star; ? = inconclusive; . = no result shown; + = active, no number. The list is not random: actives were taken first. Their share in the collection is about 2.1%.

SMILES	TNF death inh	Hck Nef HTS	Runt-SMMHC FRET	zVAD death inh	Runt-CBFb FRET	RanGTP-Imp inh
Cc1ccc(NC(=O)CCNS(=O)(=O)c2ccc3[nH]c(=O)oc3c2)cc1N(C)C	.	.	.	.	.	-0.1
CCCc1cc(=O)[nH]c(SCC(=O)NN(c2ccccc2)c2ccccc2)n1	1.0	-6.6	3.1	0.4	-0.4	0.1
COc1ccc(-c2oc3ccccc3c(=O)c2OC(=O)c2ccc(C)cc2)cc1	-10.3	-1.7	-1.9	0.9	0.8	2.0
O=c1[nH]c(C(Cl)Cl)nc2sc3c(c12)CCN(Cc1ccccc1)C3	3.0	-29.7	.	0.6	53.7*	37.0*
COc1cc(C2=NOC(C(=O)Nc3cc(C)on3)C2)cc(OC)c1OC (stereo unspecified)	4.1	7.2	-1.6	1.2	8.8	19.7*
COc1cc(Cl)c(S(=O)(=O)NCc2ccccn2)cc1Cl	1.1	1.1	-0.6	-0.1	1.7	2.1
CCOC(=O)C1CCN(c2cc(=O)n(-c3ccccc3Cl)c(=O)[nH]2)CC1	-0.6	7.8	0.4	0.8	-0.6	59.0*
CN1C(=O)c2cccc3c(S(=O)(=O)N(C)C)ccc1c23	.	.	.	.	.	18.7*
CC(NC(=O)c1cc2c(=O)n3ccccc3nc2n(CC2CCCO2)c1=N)c1ccccc1 (stereo unspecified)	.	.	.	.	.	+
CCN1CCN(CC(=O)N2N=CCC2c2ccccc2)CC1 (stereo unspecified)	1.2	5.8	-3.3	-0.8	-0.4	0.3
O=c1[nH]c(Nc2ccccc2)cc2cc(Br)ccc12	.	.	.	.	.	83.0*
Cc1c(C)c2ccc(OCC(=O)NCCN3CCOCC3)c(C)c2oc1=O	.	.	.	.	.	3.4
CC(C)OCCCNC(=O)c1cc(-c2cccs2)nc2ccccc12	.	.	.	.	.	2.1
C=CCn1c(CCC(=O)O)ccc1-c1ccc(OC)cc1	0.5	2.7	22.3	-0.1	9.8	-2.1
Cc1ccc(NC(=S)NCc2ccc3[nH]c4c(c3c2)CCCC4)cc1	-23.0	-3.0	-16.9	.	-12.4	3.6
CCC1=NN(C(=O)Cc2ccccc2)C(O)(c2ccncc2)C1 (stereo unspecified)	0.2	24.6	8.6	2.5	-16.9	0.3
CN1CCN(c2nc3ccccn3c(=O)c2C=O)CC1	.	.	.	.	.	99.7*
Cc1ccc(CNC(=O)CN(C(=O)C2(C)CC(=O)N=C3C=CC=CN32)c2ccccc2F)cc1 (stereo unspecified)	.	.	.	.	.	0.1
COc1ccc(/C=C2\CCc3c2nc2ccccc2c3C(=O)O)cc1OC	-2.3	-210.8	81.6	1.4	9.8	-25.8
Cc1cccc(/C=C(\C#N)C(=O)Nc2ccccn2)c1	.	.	.	.	.	11.1
CCN(CC)CCN1C(=O)C(O)=C(C(=O)c2ccc(C)o2)C1c1ccccn1 (stereo unspecified)	-1.1	5.7	.	-0.4	.	29.0*
COc1cc(C(=O)NCCCC2CCCC2)ccc1OC1CCN(C(C)=O)CC1	.	.	.	.	.	-0.3
COC(=O)C1=C(C)NC2=C(C(=O)C(C(=O)OC)C(c3ccc(OC)cc3)C2)C1c1ccccn1 (stereo unspecified)	-3.8	22.7	69.7*	0.0	35.3	11.8
CCc1nnc(NC(=O)CS(=O)(=O)Cc2ccccc2)s1	.	.	.	.	.	4.8
CCCN(CCC)C(=O)Cn1c(=O)n(CCCCCC(=O)Nc2ccccc2)c(=O)c2sccc21	0.5	-0.3	-1.4	-1.2	-0.4	2.2
SMILES	TNF death inh	Hck Nef HTS	Runt-SMMHC FRET	zVAD death inh	Runt-CBFb FRET	RanGTP-Imp inh
Cc1cc(C)nc(SCC(=O)NC2=NN=C(c3ccc(Br)cc3)CS2)n1	-7.3	-0.9	36.3	0.1	.	37.9*
O=c1nccc(Nc2ccccc2)[nH]1	0.1	12.1	4.8	0.8	1.1	0.2
O=C(NC1CCCCCCC1)c1ccccc1O	-1.0	2.7	0.4	0.8	1.1	1.4
COc1ccc(OC)c(NC(=O)C2CCN(S(=O)(=O)c3cccs3)CC2)c1	0.9	0.1	-2.5	-0.5	0.0	0.9
Cc1cccn2c(=O)c3cc(C(N)=S)c(=N)n(CCCN4CCOCC4)c3nc12	-1.6	43.7	88.4*	5.2	3.5	-2.3
COc1ccc(S(=O)(=O)NCc2cccnc2)cc1C(=O)Nc1ccccc1	.	.	.	.	.	-1.4
COc1ccc(S(=O)(=O)Nc2ccccc2C(=O)NCc2cccnc2)cc1	.	.	.	.	.	-1.1
Cc1ccc(/C=C2\Oc3c(ccc(O)c3CN3CCN(CCO)CC3)C2=O)cc1	1.5	0.2	90.0*	25.1	3.4	35.4*
Cc1nnc(NC(=O)CSc2nnc(CC(=O)Nc3ccccc3F)n2C)s1	.	.	.	.	.	2.1
COCCNC(=O)/C(C#N)=C/c1c(N2CC(C)OC(C)C2)nc2ccccn2c1=O (stereo unspecified)	1.6	5.6	82.3*	0.9	47.8	4.5
N#Cc1c(N)n(CCNC(=O)c2cccs2)c2nc3ccccc3nc12	-1.5	39.4	57.6*	1.6	104.8*	64.1*
CCCCNc1cc(Cl)nc(N)n1	-2.9	-0.3	8.1	1.3	4.9	40.4*
Cc1cc(C)c(NC(=O)CN2C(=O)CC(C)S(=O)(=O)c3ccccc32)c(C)c1 (stereo unspecified)	.	.	.	.	.	2.1
O=c1[nH]c(Nc2ccccc2)cc2ccccc12	-0.7	8.1	-17.1	2.9	-2.1	42.9*
O=C(Nc1ccc2nc(-c3cccs3)c(-c3cccs3)nc2c1)N1CCOCC1	-8.2	12.0	61.5*	2.6	40.7	95.7*
OCCC#Cc1ccc(CN2CCN(C3CCCCC3)C(CCO)C2)cc1 (stereo unspecified)	0.1	5.1	-0.7	-0.5	0.2	2.5
CCCNC(=O)Cn1sc2nc(C)cc(C)c2c1=O	-3.5	-43.1	60.5*	0.4	13.9	-4.1
CCOC(=O)C1CCN(C(=O)Cn2nc(C)n3cccc3c2=O)CC1	.	.	.	.	.	-0.3
CC(=O)c1c(N2CCN(Cc3ccccc3)CC2)nc(=S)n(-c2ccccc2)c1C	-0.2	0.0	98.0*	-1.6	46.2	85.3*
CCOCCCNC(=O)/C(C#N)=C/c1ccc([N+](=O)[O-])o1	1.0	19.3	-7.5	43.3	4.9	-1.5
COc1ccc(-c2ccc(CCC(=O)O)n2CC2CCCO2)cc1 (stereo unspecified)	0.1	15.5	75.4*	2.6	31.7	?
CCc1ccc(-c2c(C)sc(NC(C)=O)c2C(N)=O)cc1	-14.7	39.2	-1.8	77.7*	4.2	2.1
